This is an account of results in ChEMBL document CHEMBL1127799, “Derivatives of a novel cyclopeptolide. 1. Synthesis, antifungal activity, and structure-activity relationships” (1994).

The term MIC denotes the least concentration at which growth counts as inhibited.

Assay type in all cases: functional
Assay [1] has as its system Candida albicans. Kind of assay: Tested for minimum inhibitory concentration against Candida albicans 124 (Candida albicans) at pH of 4.5. Summed up: (§1)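 Broth microdilution in malt extract broth, initial pH 4.5 or 6.5, with 1×10^3 CFU per 0.2 mL well of thawed stored cultures. Compound stocks were made in 5% DMSO/0.2% Tween 80 and diluted to final 0.05–100 μg/mL. Plates were incubated 48 h at 30 °C and read macroscopically. MIC was the lowest concentration with no detectable growth. Vehicle-only wells served as controls.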

Assay [2] deals with Candida tropicalis. Kind of assay: Tested for minimum inhibitory concentration against Candida tropicalis 43 (C.t) at pH of 6.5. Summed up: as §1
Assay [3] has as its system Pichia kudriavzevii. Kind of assay: Tested for minimum inhibitory concentration against Candida krusei 132 (C.k) at pH of 6.5. Summed up:
as §1

Assay [4] relates to Candida albicans. Kind of assay: Tested for minimum inhibitory concentration against Candida albicans 124 (Candida albicans) at pH of 6.5. Summed up: as §1
The subject of assay [5] is Meyerozyma guilliermondii. As to the kind of experiment: Tested for minimum inhibitory concentration against Candida guilliermondii 80 (C.g) at pH of 6.5. Summed up:
as §1

In assay [6] the test system is Pichia kudriavzevii. As to the kind of experiment: Tested for minimum inhibitory concentration against Candida krusei 132 (C.k) at pH of 4.5. The gist of the method:
as §1

The test system of assay [7] is Meyerozyma guilliermondii. As to the kind of experiment: Tested for minimum inhibitory concentration against Candida guilliermondii 80 (C.g) at pH of 4.5. Summed up: as §1
The test system of assay [8] is Candida tropicalis. Kind of assay: Tested for minimum inhibitory concentration against Candida tropicalis 43 (C.t) at pH of 4.5. The gist of the method: as §1
In assay [9] the test system is Candida albicans. Kind of assay: tested for minimum inhibitory concentration against Candida albicans 124 (Candida albicans) at pH of 6.5. The gist of the method:
as §1

Converted amounts (≈) assume the structure as drawn.

Take `CC[C@@H](C)[C@H]1C(=O)NCC(=O)N(C)[C@@H](C(C)C)C(=O)N[C@@H](Cc2ccc(OC)cc2)C(=O)O[C@H](C)C(=O)N2CCCC[C@H]2C(=O)N(C)[C@@H](C(C)C)C(=O)N[C@@H](C(C)C)C(=O)N(C)[C@@H](CC(=O)NCCN(C)C)C(=O)N(C)[C@@H]([C@@H](C)CC)C(=O)N1C`: the MIC (against Candida albicans [1]; in the assay with Candida tropicalis [2]; against Pichia kudriavzevii [3]; in the assay with Candida albicans [4]; in assay [5]; with Pichia kudriavzevii [6]) was > 100 µg/mL each time. The MIC (in assay [7]; against Candida tropicalis [8]) was > 100 µg/mL each time.

Turning to `C=CCOC(=O)C[C@H]1C(=O)N(C)[C@@H]([C@@H](C)CC)C(=O)N(C)[C@@H]([C@H](C)CC)C(=O)NCC(=O)N(C)[C@@H](C(C)C)C(=O)N[C@@H](Cc2ccc(OCC=C)cc2)C(=O)O[C@H](C)C(=O)N2CCCC[C@H]2C(=O)N(C)[C@@H](C(C)C)C(=O)N[C@@H](C(C)C)C(=O)N1C`, the MIC (against Candida albicans [1]; against Candida tropicalis [2]; in the assay on Pichia kudriavzevii [3]; in [5]; against Pichia kudriavzevii [6]; in the assay with Candida albicans [9]) was > 100 µg/mL in each case. Moreover, the MIC (in assay [7]; in the assay with Candida tropicalis [8]) was > 100 µg/mL in each case.

Take `CC[C@@H](C)[C@H]1C(=O)NCC(=O)N(C)[C@@H](C(C)C)C(=O)N[C@@H](Cc2ccc(OCc3ccccc3)cc2)C(=O)O[C@H](C)C(=O)N2CCCC[C@H]2C(=O)N(C)[C@@H](C(C)C)C(=O)N[C@@H](C(C)C)C(=O)N(C)[C@@H](CC(=O)O)C(=O)N(C)[C@@H]([C@@H](C)CC)C(=O)N1C`: the MIC in the assay on Candida albicans [1] is 50 µg/mL (≈ 41.6 µM); against Candida tropicalis [2], > 100 µg/mL; in the assay on Pichia kudriavzevii [3] it was > 100 µg/mL; against Candida albicans [4], > 100 µg/mL; in assay [5], > 100 µg/mL; with Pichia kudriavzevii [6] it was > 100 µg/mL. The MIC (in [7]; against Candida tropicalis [8]) was > 100 µg/mL in each case.

For the compound `CC[C@@H](C)[C@H]1C(=O)NCC(=O)N(C)[C@@H](C(C)C)C(=O)N[C@@H](Cc2ccc(OC)cc2)C(=O)O[C@H](C)C(=O)N2CCCC[C@H]2C(=O)N(C)[C@@H](C(C)C)C(=O)N[C@@H](C(C)C)C(=O)N(C)[C@@H](CCOC(=O)c2ccccc2C(=O)O)C(=O)N(C)[C@@H]([C@@H](C)CC)C(=O)N1C`, the MIC (against Candida albicans [1]; in the assay with Candida tropicalis [2]; against Pichia kudriavzevii [3]; against Candida albicans [4]; in assay [5]; in the assay with Pichia kudriavzevii [6]) was > 100 µg/mL each time. Moreover, the minimum inhibitory concentration (MIC) (in assay [7]; in the assay with Candida tropicalis [8]) was > 100 µg/mL in each case.
